Legend:
Mus musculus [1] = assay: In vivo biodistribution of compound in liver of MCF-7 transfected with IL-1alpha implanted athymic mice at 30 min post iv injection; format: ADME, organism-based; conditions: 0.5 h
Outline: (§1)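 Tumor-bearing athymic mice 8 weeks after xenograft implantation; tail-vein iv dose of 1–3 mCi [11C]-labeled tracer (subpharmacologic) in conscious restrained animals. Killed by decapitation under halothane at 30 min. Tissues excised and weighed, decay-corrected radioactivity gamma-counted, expressed as % injected dose/g. Tumor/blood and tumor/muscle ratios taken from these values. Mean ± SD, n=3 mice.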

Mus musculus [2] = assay: In vivo biodistribution ratio in tumor to that of muscle (T/M ratio) in MCF-7 transfected with IL-1alpha implanted athymic mice; format: ADME, organism-based, Muscle tissue; outline: as §1
Mus musculus [3] = assay: In vivo biodistribution of compound in muscle of MCF-7 transfected with IL-1alpha implanted athymic mice at 30 min post iv injection; format: ADME, organism-based, Muscle tissue; conditions: 0.5 h; outline: as §1
Mus musculus [4] = assay: In vivo biodistribution of compound in tumor of MDA-MB-435 implanted athymic mice at 30 min post iv injection; format: ADME, organism-based; conditions: 0.5 h; outline: as §1
Mus musculus [5] = assay: In vivo biodistribution of compound in brain of MCF-7 transfected with IL-1alpha implanted athymic mice at 30 min post iv injection; format: ADME, organism-based; conditions: 0.5 h; outline: as §1
Mus musculus [6] = assay: In vivo biodistribution of compound in lungs of MDA-MB-435 implanted athymic mice at 30 min post iv injection; format: ADME, organism-based, Lung; conditions: 0.5 h; outline: as §1
Mus musculus [7] = assay: In vivo biodistribution of compound in brain of MDA-MB-435 implanted athymic mice at 30 min post iv injection; format: ADME, organism-based; conditions: 0.5 h; outline: as §1
Mus musculus [8] = assay: In vivo biodistribution of compound in spleen of MCF-7 transfected with IL-1alpha implanted athymic mice at 30 min post iv injection; format: ADME, organism-based; conditions: 0.5 h; outline: as §1
Mus musculus [9] = assay: In vivo biodistribution of compound in kidney of MCF-7 transfected with IL-1alpha implanted athymic mice at 30 min post iv injection; format: ADME, organism-based; conditions: 0.5 h; outline: as §1
Mus musculus [10] = assay: In vivo biodistribution of compound in bone of MDA-MB-435 implanted athymic mice at 30 min post iv injection; format: ADME, organism-based, Bone element; conditions: 0.5 h; outline: as §1
Mus musculus [11] = assay: In vivo biodistribution of compound in kidneys of MDA-MB-435 implanted athymic mice at 30 min post iv injection; format: ADME, organism-based, Kidney; conditions: 0.5 h; outline: as §1
Mus musculus [12] = assay: In vivo biodistribution of compound in blood of MDA-MB-435 implanted athymic mice at 30 min post iv injection; format: ADME, organism-based; conditions: 0.5 h; outline: as §1
Mus musculus [13] = assay: In vivo biodistribution of compound in tumor of MCF-7 transfected with IL-1alpha implanted athymic mice at 30 min post iv injection; format: ADME, organism-based; conditions: 0.5 h; outline: as §1
Mus musculus [14] = assay: In vivo biodistribution of compound in heart of MCF-7 transfected with IL-1alpha implanted athymic mice at 30 min post iv injection; format: ADME, organism-based; conditions: 0.5 h; outline: as §1
Mus musculus [15] = assay: In vivo biodistribution of compound in lungs of MCF-7 transfected with IL-1alpha implanted athymic mice at 30 min post iv injection; format: ADME, organism-based, Lung; conditions: 0.5 h; outline: as §1
Mus musculus [16] = assay: In vivo biodistribution of compound in small intestine of MCF-7 transfected with IL-1alpha implanted athymic mice at 30 min post iv injection; format: ADME, organism-based; conditions: 0.5 h; outline: as §1
Mus musculus [17] = assay: In vivo biodistribution of compound in blood of MCF-7 transfected with IL-1alpha implanted athymic mice at 30 min post iv injection; format: ADME, organism-based; conditions: 0.5 h; outline: as §1
Mus musculus [18] = assay: In vivo biodistribution of compound in liver of MDA-MB-435 implanted athymic mice at 30 min post iv injection; format: ADME, organism-based; conditions: 0.5 h; outline: as §1
Mus musculus [19] = assay: In vivo biodistribution of compound in spleen of MDA-MB-435 implanted athymic mice at 30 min post iv injection; format: ADME, organism-based; conditions: 0.5 h; outline: as §1
Mus musculus [20] = assay: In vivo biodistribution of compound in bone of MCF-7 transfected with IL-1alpha implanted athymic mice at 30 min post iv injection; format: ADME, organism-based, Bone element; conditions: 0.5 h; outline: as §1
Mus musculus [21] = assay: In vivo biodistribution of compound in heart of MDA-MB-435 implanted athymic mice at 30 min post iv injection; format: ADME, organism-based; conditions: 0.5 h; outline: as §1
[22] = In vivo biodistribution ratio in tumor to that of muscle (T/M ratio) in MDA-MB-435 implanted athymic mice; format: functional, Muscle tissue
Outline: (§2)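 Athymic mice 8 weeks after MDA-MB-435 xenograft implantation received a subpharmacologic iv tail-vein dose of the 11C-labelled tracer under conscious restraint. They were killed by decapitation under halothane at 30 min post injection. Tissues were excised and weighed, and decay-corrected radioactivity was gamma-counted as % id/g. The ratio is tumor %id/g over muscle or blood %id/g, given as mean ± SD of n=3 mice.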

Mus musculus [23] = assay: In vivo biodistribution of compound in muscle of MDA-MB-435 implanted athymic mice at 30 min post iv injection; format: ADME, organism-based, Muscle tissue; conditions: 0.5 h; outline: as §1
[24] = In vivo biodistribution ratio in tumor to that of blood (T/B ratio) in MCF-7 transfected with IL-1alpha implanted athymic mice; format: ADME, organism-based; conditions: mouse; outline: as §1
Mus musculus [25] = assay: In vivo biodistribution of compound in small intestine of MDA-MB-435 implanted athymic mice at 30 min post iv injection; format: ADME, organism-based; conditions: 0.5 h; outline: as §1
[26] = In vivo biodistribution ratio in tumor to that of blood (T/B ratio) in MDA-MB-435 implanted athymic mice; format: functional; outline: as §2

**Q.** For `[11CH3]Oc1ccc(NS(=O)(=O)c2c(F)c(F)c(F)c(F)c2F)cc1F`, which Injected dose/g (Mus musculus [1]) is on record?
**A.** Its Injected dose/g is 6.79%.

**Q.** What about the Ratio (Mus musculus [2]) of the same compound?
**A.** The Ratio was 0.89.

**Q.** And the Injected dose/g (Mus musculus [3])?
**A.** The Injected dose/g was 1.7%.

**Q.** What about the Injected dose/g (Mus musculus [4]) of the same compound?
**A.** The Injected dose/g was 1.92%.

**Q.** What about the Injected dose/g (Mus musculus [5]) of the same compound?
**A.** The Injected dose/g was 1.53%.

**Q.** What about the Injected dose/g (Mus musculus [6]) of the same compound?
**A.** Its Injected dose/g is 9.2%.

**Q.** And the Injected dose/g (Mus musculus [7])?
**A.** Its Injected dose/g is 1.03%.

**Q.** What about the Injected dose/g (Mus musculus [8]) of the same compound?
**A.** Its Injected dose/g is 2.01%.

**Q.** And the Injected dose/g (Mus musculus [9])?
**A.** The Injected dose/g was 3.34%.

**Q.** And the Injected dose/g (Mus musculus [10])?
**A.** Its Injected dose/g is 1.75%.

**Q.** And the Injected dose/g (Mus musculus [11])?
**A.** Its Injected dose/g is 17.62%.

**Q.** What about the Injected dose/g (Mus musculus [12]) of the same compound?
**A.** The Injected dose/g was 0.35%.

**Q.** What about the Injected dose/g (Mus musculus [13]) of the same compound?
**A.** Its Injected dose/g is 1.51%.

**Q.** And the Injected dose/g (Mus musculus [14])?
**A.** The Injected dose/g was 1.75%.

**Q.** And the Injected dose/g (Mus musculus [15])?
**A.** The Injected dose/g was 4.95%.

**Q.** What about the Injected dose/g (Mus musculus [16]) of the same compound?
**A.** Its Injected dose/g is 5.16%.

**Q.** And the Injected dose/g (Mus musculus [17])?
**A.** Its Injected dose/g is 1.68%.

**Q.** And the Injected dose/g (Mus musculus [18])?
**A.** Its Injected dose/g is 14.92%.

**Q.** What about the Injected dose/g (Mus musculus [19]) of the same compound?
**A.** Its Injected dose/g is 2.95%.

**Q.** What about the Injected dose/g (Mus musculus [20]) of the same compound?
**A.** The Injected dose/g was 1.31%.

**Q.** What about the Injected dose/g (Mus musculus [21]) of the same compound?
**A.** The Injected dose/g was 8.54%.

**Q.** What about the Ratio [22] of the same compound?
**A.** Its Ratio is 1.01.

**Q.** What about the Injected dose/g (Mus musculus [23]) of the same compound?
**A.** Its Injected dose/g is 1.99%.

**Q.** What about the Kp [24] of the same compound?
**A.** The Kp was 0.94.

**Q.** And the Injected dose/g (Mus musculus [25])?
**A.** Its Injected dose/g is 6.19%.

**Q.** What about the Ratio [26] of the same compound?
**A.** The Ratio was 5.63.
